The values that follow come from ChEMBL document CHEMBL3774372, “Design, physico-chemical properties and biological evaluation of some new N-[(phenoxy)alkyl]- and N-{2-[2-(phenoxy)ethoxy]ethyl}aminoalkanols as anticonvulsant agents” (Bioorg Med Chem, 2016).

For data set [1], the system named is Rattus norvegicus. Briefly: Anticonvulsant activity in pilocarpine-induced status epilepticus Sprague-Dawley rat model at 100 mg/kg, ip after 1 hr during post stage 3 seizure. Type of data set: functional, organism-based. The procedure, abridged:
(§1)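 Rats given pilocarpine 50 mg/kg ip and observed to first convulsive seizure (Racine stage 3–5, time zero); test drug then given ip in 0.5% methylcellulose. Efficacy = halting further stage 3–5 convulsive seizures; scored protected/tested, time after first stage 3 seizure.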

Data set [2] relates to Rattus norvegicus. The data set is described as follows: Anticonvulsant activity in pilocarpine-induced status epilepticus Sprague-Dawley rat model at 100 mg/kg, ip after 0.5 hrs during post stage 3 seizure. Type of data set: functional, organism-based. The essentials:
as §1

Data set [3] concerns the target Neurotensin receptor type 1 (Homo sapiens) (UniProt P30989). Briefly: Displacement of [125I]Tyr3-neurotensin from human recombinant NT1 receptor expressed in CHO cells at 10^-5 M. Type of data set: cell-based. The essentials:
(§2)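 Radioligand binding screen run at a single test concentration of 10^-5 M. Each target used its stated receptor source (human recombinant CHO or HEK-293 cells, endogenous cell lines, or rat tissue membranes) with the listed radioligand.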
(Displacement assays read how much labelled ligand stays bound in the presence of the test substance.)

Data set [4] concerns Mus musculus. Briefly: Anticonvulsant activity in mouse assessed as protection against 6 Hz psychomotor seizure at 20 mg/kg, ip after […]. Type of data set: functional, organism-based.
Data set [5] concerns the target Small conductance calcium-activated potassium channel (Rattus norvegicus) (UniProt P70604+P70606+P70605). The data set is described as follows: Displacement of [125I]apamin from rat cerebral cortex small conductance calcium-activated potassium channel at 10^-5 M. Type of data set: tissue-based. The essentials: as §2
Data set [6] deals with Mus musculus. The data set is described as follows: Anticonvulsant activity in mouse assessed as protection against 6 Hz psychomotor seizure at 20 mg/kg, ip after 0.5 hrs. Type of data set: functional, organism-based. The essentials:
(§3)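 Suspension in 0.5% methylcellulose given ip to mice; corneal stimulation with 0.2 ms monopolar rectangular pulses at 6 Hz for 3 s from a constant current device, mice restrained then released to observation cage. Protected if normal exploratory behaviour resumed within 10 s of stimulation. Scored as protected/tested, 4 mice per group.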

The target of data set [7] is Adenosine receptor A1 (Homo sapiens) (UniProt P30542). The data set is described as follows: Displacement of [3H]DPCPX from human recombinant adenosine A1 receptor expressed in CHO cells at 10^-5 M. Type of data set: cell-based. The essentials: as §2
The subject of data set [8] is Mus musculus. The data set is described as follows: Anticonvulsant activity in mouse assessed as protection against 6 Hz psychomotor seizure at 20 mg/kg, ip after 1 hr. Type of data set: functional, organism-based. The essentials: as §3
A short description of data set [9]: MRT in CD1 mouse brain at 12.92 mg/kg, ig measured up to 240 mins by LC/ESI-MS/MS analysis. Type of data set: ADME, organism-based. As to conditions: po.
Data set [10] can be described thus: Cmax in CD1 mouse brain at 1 mg/kg, iv measured up to 240 mins by LC/ESI-MS/MS analysis. Type of data set: ADME, organism-based. Details: dose 1 mg/kg, route intravenous.
Data set [11] has as its system Mus musculus. Briefly: Volume of distribution in steady state in CD1 mouse plasma at 1 mg/kg, iv measured up to 240 mins by LC/ESI-MS/MS analysis. Type of data set: ADME, organism-based. As to conditions: in vivo, 4 h.
Data set [12] deals with Vibrio harveyi. Briefly: Mutagenicity in Vibrio harveyi BB7XM assessed as number of colonies after 48 hrs (reference value: 14 no_unit). Type of data set: ADME, organism-based. As to conditions: in vivo. The procedure, abridged:
(§4)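 Vibrio harveyi mutagenicity test: test compound was added to exponentially growing cultures (A600 = 0.1, 30 °C) and grown to OD600 0.3–0.4. Then 5 × 10^6 cells were plated on BOSS agar with neomycin (final 100 µg/mL) and incubated 48 h at 30 °C. Neomycin-resistant colonies were counted. Triplicate; controls were water, DMSO and NQNO 40 ng/mL.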

The nature of data set [13]: Retention time of the compound in mouse liver microsomes at 20 uM preincubated for 15 mins followed by addition of NADPH-regenerating system measured after 5 to 90 mins by […] analysis. Type of data set: ADME. The procedure, abridged:
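Mouse liver microsomes (0.4 mg/mL) with test compound (20 µM) in 100 mM potassium phosphate, pH 7.4, were preincubated 15 min at 37 °C. An NADPH-regenerating system was then added and incubation ran 5–90 min at 37 °C. Levallorphan (20 µM) served as internal standard, and reactions were quenched with perchloric acid. The supernatant was analysed by UPLC/MS. Duplicate incubations.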
On the technique in general: Microsomes from liver hold many membrane-bound enzymes, among them those of drug oxidation.

Data set [14] deals with Mus musculus. The data set is described as follows: AUMC (0 to infinity) in CD1 mouse plasma at 1 mg/kg, iv measured up to 240 mins by LC/ESI-MS/MS analysis. Type of data set: ADME, organism-based. As to conditions: in vivo, 4 h. The essentials:
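Male CD1 mice fasted overnight, single iv dose 1 mg/kg; sampled at 0, 5, 15, 30, 60, 120 and 240 min (one sample per mouse, four mice per time), under ketamine/xylazine. Heparinized plasma quantified by validated LC/ESI-MS/MS; non-compartmental moment method; AUMC extrapolated to infinity using terminal rate constant from log-linear regression.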

The subject of data set [15] is Mus musculus. The data set is described as follows: Neurotoxicity in mouse at 300 mg/kg, ip after 0.5 hrs by rotarod test. Type of data set: toxicity, organism-based. As to conditions: in vivo. The essentials: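 Mice were dosed ip with compound suspended in 0.5% methylcellulose. Rotarod: a 1 in. knurled rod turning at 6 rpm. Neurotoxicity was scored as failure to stay on the rod for at least 1 min in each of three trials. Results are given as the number of animals affected out of the number tested.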
A general note: Falling from the rotarod earlier than controls is read as motor impairment.

Data set [16] in a line: Ratio of drug level in brain to plasma in CD1 mouse at 1 mg/kg, iv administered as single dose measured after 240 mins by LC/ESI-MS/MS analysis. Type of data set: ADME, organism-based. As to conditions: brain and plasma, read-out: BPR.
For data set [17], the system named is Mus musculus. The data set is described as follows: AUMC (0 to infinity) in CD1 mouse plasma at 12.92 mg/kg, ig measured up to 240 mins by LC/ESI-MS/MS analysis. Type of data set: ADME, organism-based. As to conditions: in vivo, po, 4 h.
Data set [18] concerns the target hERG (KCNH2) (Homo sapiens, UniProt Q12809). Briefly: Displacement of [3H]astemizole from human recombinant ERG expressed in HEK293 cells at 10^-4 M. Type of data set: cell-based. As to conditions: HEK293 cells that express human recombinant ERG, probe [3H]astemizole.
Data set [19] in a line: Ratio of drug level in brain to plasma in CD1 mouse at 12.92 mg/kg, ip administered as single dose measured after 30 mins by LC/ESI-MS/MS analysis. Type of data set: ADME, organism-based. As to conditions: brain and plasma, read-out: BPR.
The test system of data set [20] is Rattus norvegicus. Briefly: Toxicity in pilocarpine-induced status epilepticus Sprague-Dawley rat assessed as death at 400 mg/kg, ip. As to conditions: in vivo. Type of data set: organism-based. The procedure, abridged:
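Pilocarpine 50 mg/kg ip given to male Sprague-Dawley rats (150–180 g). At the first stage 3–5 seizure (Racine scale), compound was given ip to groups of 8. Deaths and protection were recorded at 0.25–4 h; weight change was measured 24 h after the first stage 3 seizure.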

Data set [21] relates to Vibrio harveyi. Briefly: Antimutagenic activity against Vibrio harveyi BB7 assessed as inhibition of NQNO-induced mutagenicity after 48 hrs. Type of data set: functional. The essentials: (§5)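 V. harveyi cultures grown exponentially to A600 0.1 at 30 °C, exposed to test compound for 15 min, then to NQNO, and grown on to A600 0.3–0.4. 5 × 10⁶ cells plated on BOSS agar with neomycin (100, final). Neomycin-resistant colonies counted after 48 h at 30 °C. Result given as % inhibition of NQNO mutagenicity; three independent repeats.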

Data set [22] has as its system Vibrio harveyi. Briefly: Mutagenicity in Vibrio harveyi BB7M assessed as number of colonies after 48 hrs (reference value: 13 to 14 no_unit). Type of data set: ADME, organism-based. As to conditions: in vivo. The essentials:
as §4

Data set [23] is described as follows: Ratio of drug level in brain to plasma in CD1 mouse at 1 mg/kg, iv administered as single dose measured after 30 mins by LC/ESI-MS/MS analysis. Type of data set: ADME, organism-based. As to conditions: brain and plasma, read-out: BPR.
Data set [24] can be described thus: MRT in CD1 mouse plasma at 12.92 mg/kg, ip measured up to 240 mins by LC/ESI-MS/MS analysis. Type of data set: ADME, organism-based.
The test system of data set [25] is Vibrio harveyi. Briefly: Antimutagenic activity against Vibrio harveyi BB7XM assessed as inhibition of NQNO-induced mutagenicity after 48 hrs. Type of data set: functional. The procedure, abridged:
as §5

Active and inactive are the calls of the source. The rule behind the calls is not given here.

hERG (KCNH2), sequence (Q12809 whole entry): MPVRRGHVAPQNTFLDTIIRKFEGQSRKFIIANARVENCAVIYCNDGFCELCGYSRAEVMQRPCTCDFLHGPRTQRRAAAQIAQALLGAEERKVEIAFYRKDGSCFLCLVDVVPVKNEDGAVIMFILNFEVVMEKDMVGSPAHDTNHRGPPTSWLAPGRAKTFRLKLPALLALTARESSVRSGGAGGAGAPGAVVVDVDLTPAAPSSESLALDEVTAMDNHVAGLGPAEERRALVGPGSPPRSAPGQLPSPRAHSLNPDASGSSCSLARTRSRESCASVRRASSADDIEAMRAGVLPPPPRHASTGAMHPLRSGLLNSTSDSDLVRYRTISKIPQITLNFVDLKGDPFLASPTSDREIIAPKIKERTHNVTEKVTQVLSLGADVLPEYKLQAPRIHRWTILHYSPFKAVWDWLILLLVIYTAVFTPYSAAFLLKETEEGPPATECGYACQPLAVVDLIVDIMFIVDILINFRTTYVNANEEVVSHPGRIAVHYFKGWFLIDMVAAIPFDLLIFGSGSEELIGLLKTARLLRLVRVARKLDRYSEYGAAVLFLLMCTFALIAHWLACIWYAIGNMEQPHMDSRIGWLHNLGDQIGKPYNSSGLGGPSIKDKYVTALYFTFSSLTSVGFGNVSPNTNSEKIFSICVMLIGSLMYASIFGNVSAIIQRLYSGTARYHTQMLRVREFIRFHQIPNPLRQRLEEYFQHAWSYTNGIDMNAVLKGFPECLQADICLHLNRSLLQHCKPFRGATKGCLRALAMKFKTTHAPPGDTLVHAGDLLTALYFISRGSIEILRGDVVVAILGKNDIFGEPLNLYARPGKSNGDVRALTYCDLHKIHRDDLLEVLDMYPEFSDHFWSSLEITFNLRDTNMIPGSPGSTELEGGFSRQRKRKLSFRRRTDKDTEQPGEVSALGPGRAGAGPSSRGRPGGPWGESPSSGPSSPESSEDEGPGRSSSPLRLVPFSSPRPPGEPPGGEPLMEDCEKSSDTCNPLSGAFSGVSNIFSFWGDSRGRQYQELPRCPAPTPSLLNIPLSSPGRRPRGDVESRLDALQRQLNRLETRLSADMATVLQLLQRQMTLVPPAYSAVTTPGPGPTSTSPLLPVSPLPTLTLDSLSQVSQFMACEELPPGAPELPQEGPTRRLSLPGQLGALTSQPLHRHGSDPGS
Neurotensin receptor type 1 (Homo sapiens), sequence (P30989 whole entry): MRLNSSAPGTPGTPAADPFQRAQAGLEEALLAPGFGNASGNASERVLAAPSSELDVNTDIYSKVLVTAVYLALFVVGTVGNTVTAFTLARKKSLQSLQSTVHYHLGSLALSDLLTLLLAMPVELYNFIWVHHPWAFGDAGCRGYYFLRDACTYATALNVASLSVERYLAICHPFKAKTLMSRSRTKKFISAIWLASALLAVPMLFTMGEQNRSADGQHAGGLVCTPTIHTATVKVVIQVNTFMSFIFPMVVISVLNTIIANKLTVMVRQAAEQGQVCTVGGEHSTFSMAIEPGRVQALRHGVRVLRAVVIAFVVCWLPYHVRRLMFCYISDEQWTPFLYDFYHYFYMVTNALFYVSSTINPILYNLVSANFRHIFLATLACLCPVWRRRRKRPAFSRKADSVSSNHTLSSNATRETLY
Adenosine receptor A1 (Homo sapiens), sequence (P30542 whole entry): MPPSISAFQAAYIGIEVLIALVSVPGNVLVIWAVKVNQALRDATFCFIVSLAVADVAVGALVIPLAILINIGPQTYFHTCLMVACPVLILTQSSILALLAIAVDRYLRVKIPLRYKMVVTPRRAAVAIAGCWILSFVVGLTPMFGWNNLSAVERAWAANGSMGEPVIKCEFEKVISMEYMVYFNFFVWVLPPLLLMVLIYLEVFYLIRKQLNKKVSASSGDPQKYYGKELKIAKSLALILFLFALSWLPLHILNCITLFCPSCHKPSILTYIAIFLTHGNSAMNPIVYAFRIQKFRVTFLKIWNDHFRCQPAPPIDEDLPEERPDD

Turning to `Cc1cccc(C)c1OCCOCCN[C@H](C)CO`, the result in [1] and in [2] was inactive. Further, the inhibition (commonly the change of the read-out against control, counted positive when it falls) in [3] was -4.2%.
As to `Cc1cccc(C)c1OCCOCCN[C@@H](C)CO`, the outcome in data set [4], in data set [6] and in data set [8] was inactive. The inhibition in data set [5] is -0.9%; in [7], -6.9%.
Take `Cc1cccc(C)c1OCCOCCN[C@H](C)CO.Cl`: the MRT (as a rule, the average time that molecules of a dose stay in the body) is 1.23 h in data set [9] and 1.42 h in data set [24]. Further, in [10], the Cmax (in general, the peak of the concentration-time curve) stood at 11500 ng/mL. The Vdss (as a rule, the apparent volume that relates the amount in the body to the concentration in plasma or blood) in [11] came out at 0.8997 L/kg. The Activity is 18 in data set [12], “Toxic” in [15], “Non-toxic” in data set [20] and 22 in data set [22]. Further, the Retention_time in data set [13] came out at 3.81 min. Further, the AUMC in [14] was 956 ng·h²/mL; in data set [17], 266 ng·h²/mL. In [16], the Kp at 4 h is 2.98. Also, the inhibition at 100 µM in data set [18] is 3.6%. Also, the Kp at 0.5 h in [19] was 4.25; in data set [23], 5.41. Besides, the “inhibition (INH)” value was 75% in data set [21] and 41% in data set [25].
